According to ChEMBL document CHEMBL1144051, “Structural considerations of NK109, an antitumor benzo[c]phenanthridine alkaloid” (J Nat Prod, 1999):
≈ marks a conversion by molar mass, not a printed value.

What was measured:
HeLa = assay: Growth inhibition of human HeLa S3 cells after 72 hrs; type: functional, cell-based
In short: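 HeLa S3 in Eagle's MEM with 10% calf serum and 60 µg/mL kanamycin, 37 °C, 5% CO2; seeded, grown 24 h, then exposed 72 h to compound diluted in 5% glucose at 0.01–10 µg/mL. Nuclei stained with methylene blue, cell number read at 660 nm; IC50 from growth rate relative to control.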

P388 [1] = assay: Antitumor activity against mouse P388 cells xenografted CDF1 mouse at 150 mg/kg, iv administered on day 1 after 30 days relative to control; type: functional
In short: (§1)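 Female CDF1 mice, 6 weeks old, five per group, inoculated iv with P-388 leukemia cells (1 × 10^5 cells/body) on day 0; cells maintained by ip passage in DBA/2 mice. Single tail-vein injection on day 1 (0.1 mL per 10 g), vehicle 5% glucose or EtOH–Cremophore (1:1) diluted in 5% glucose. Followed 30 days; T/C (%) from median survival time, treated versus control.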

P388 [2] = assay: Antitumor activity against mouse P388 cells xenografted CDF1 mouse at 75 mg/kg, iv administered on day 1 after 30 days relative to control; type: functional; in short: as §1
P388 [3] = assay: Antitumor activity against mouse P388 cells xenografted CDF1 mouse at 50 mg/kg, iv administered on day 1 after 30 days relative to control; type: functional; in short: as §1
Mus musculus [4] = assay: Toxicity against mouse P388 cells xenografted CDF1 mouse assessed as survival time at 150 mg/kg, iv; type: organism-based; design: dose 150 mg/kg, route intravenous; conditions: in vivo; in short: as §1
Mus musculus [5] = assay: Toxicity against mouse P388 cells xenografted CDF1 mouse assessed as survival time at 75 mg/kg, iv; type: organism-based; design: dose 75 mg/kg, route intravenous; conditions: in vivo; in short: as §1
Mus musculus [6] = assay: Toxicity against mouse P388 cells xenografted CDF1 mouse assessed as survival time at 50 mg/kg, iv; type: organism-based; design: dose 50 mg/kg, route intravenous; conditions: in vivo; in short: as §1
Mus musculus [7] = assay: Toxicity in mouse P388 cells xenografted CDF1 mouse assessed as decrease in body weight at 150 mg/kg, iv administered on day 1 after 30 days; type: organism-based; design: dose 150 mg/kg, route intravenous; conditions: in vivo, 720 h
In short: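 Female CDF1 mice, 6 weeks old, five per group, given P-388 cells iv (1 × 10^5 cells/body) on day 0, then a single tail-vein dose on day 1 in 5% glucose or EtOH–Cremophore (1:1) diluted in 5% glucose. Body weight tracked against untreated controls, reported as mean with s.e.mean.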

[8] = Dissociation constant, pKa of the compound; type: physicochemical
P388 [9] = assay: Antitumor activity against mouse P388 cells xenografted CDF1 mouse at 25 mg/kg, iv administered on day 1 after 30 days relative to control; type: functional; in short: as §1
P388 [10] = assay: Antitumor activity against mouse P388 cells xenografted CDF1 mouse at 12.5 mg/kg, iv administered on day 1 after 30 days relative to control; type: functional; in short: as §1
P388 [11] = assay: Antitumor activity against mouse P388 cells xenografted CDF1 mouse at 6.25 mg/kg, iv administered on day 1 after 30 days relative to control; type: functional; in short: as §1
Mus musculus [12] = assay: Toxicity against mouse P388 cells xenografted CDF1 mouse assessed as survival time at 25 mg/kg, iv; type: organism-based; design: dose 25 mg/kg, route intravenous; conditions: in vivo; in short: as §1
Mus musculus [13] = assay: Toxicity against mouse P388 cells xenografted CDF1 mouse assessed as survival time at 12.5 mg/kg, iv; type: organism-based; design: dose 12.5 mg/kg, route intravenous; conditions: in vivo; in short: as §1
Mus musculus [14] = assay: Toxicity against mouse P388 cells xenografted CDF1 mouse assessed as survival time at 6.25 mg/kg, iv; type: organism-based; design: dose 6.25 mg/kg, route intravenous; conditions: in vivo; in short: as §1

Row | Structure (SMILES) | IC50 (HeLa) | T/C (P388 [1]) | T/C (P388 [2]) | T/C (P388 [3]) | MSD (Mus musculus [4]) | MSD (Mus musculus [5]) | MSD (Mus musculus [6]) | Activity (Mus musculus [7]) | pKa [8] | T/C (P388 [9]) | T/C (P388 [10]) | T/C (P388 [11]) | MSD (Mus musculus [12]) | MSD (Mus musculus [13]) | MSD (Mus musculus [14])
1 | COc1ccc2c(c1O)CN(C)c1c-2ccc2cc3c(cc12)OCO3 | 16.2 µg/mL (≈ 48.3 µM) | – | – | – | – | – | – | – | – | – | – | – | – | – | –
2 | COc1ccc2c(c[n+](C)c3c4cc5c(cc4ccc23)OCO5)c1O.O.O.O=S(=O)([O-])O | 0.08 µg/mL | 261% | 159% | 147% | 23.5 days | 14.3 days | 13.2 days | Toxic | 5.3 | – | – | – | – | – | –
3 | COc1ccc2c(c[n+](C)c3c4cc5c(cc4ccc23)OCO5)c1OC.[Cl-] [CHELERYTHRINE CHLORIDE] | 1.24 µg/mL | – | – | – | – | – | – | – | – | 12% | 111% | 111% | 1.1 days | 10 days | 10 days
4 | COc1c(O)ccc2c1c[n+](C)c1c3cc4c(cc3ccc21)OCO4.[Cl-] [FAGARIDINE HYDROCHLORIDE] | 3.99 µg/mL | – | – | – | – | – | – | – | – | – | – | – | – | – | –
5 | COc1cc2c(ccc3c4cc(OC)c(OC)cc4c[n+](C)c23)cc1O.[Cl-] [FAGARONINE] | 0.39 µg/mL | – | 14% | 102% | – | 1.3 days | 9.5 days | – | – | 102% | – | – | 9.5 days | – | –
6 | COc1cc2c[n+](C)c3c4cc5c(cc4ccc3c2cc1OC)OCO5.[Cl-] [NITIDINE CHLORIDE] | 0.05 µg/mL | – | 46% | 102% | – | 4.3 days | 9.5 days | – | – | 108% | – | – | 10 days | – | –
7 | C[n+]1cc2c3c(ccc2c2ccc4cc5c(cc4c21)OCO5)OCO3.[Cl-] [SANGUINARIUM CHLORIDE] | 0.16 µg/mL | – | – | 12% | – | – | 1.1 days | – | – | 25% | 102% | – | 2.3 days | 9.5 days | –
